{
  "source": "PubChem BioAssay AID493051",
  "about": "(Broad Institute, 2011)",
  "note": "Activity calls are given as the source filed them.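 The calls were made as follows: active = viability loss with dose, its half-maximal concentration at most ten times the top valid tested dose; inconclusive = flat viability loss of 30 to 70 percent, or poor fit; inactive = the rest.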",
  "data": [
    {"test_system": "not listed separately", "experiment": "BJeH cell viability loss – BJeH cells, dry powder, set 2, counter-screen for Ras selective lethality project, dose response (AID 493051)", "conditions": "BJeH fibroblast viability, Alamar Blue fluorescence, 48 h; at 48 µM (top of the series)", "outline": "(§1)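 Assay system: BJeH cells, BJ human fibroblasts immortalized with hTERT; Amount: 1000 cells per well; Dosing: compound as a 2-fold dilution series; Times: 48 h compound treatment at 37 °C, ~16 h dye incubation; Technique: Alamar Blue fluorescence (544 nm ex, 590 nm em).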", "values": [
      {"smiles": "Cc1onc(C(=O)N2CCN(C(c3ccccc3)c3ccccc3)CC2)c1N", "activity change, negative = viability loss": "5.64% (inactive)"},
      {"smiles": "Cc1onc(C(=O)N2CCN(C(c3ccccc3)c3ccccc3)CC2)c1NS(C)(=O)=O", "activity change, negative = viability loss": "8.49% (inactive)"},
      {"smiles": "Cc1onc(C(=O)N2CCN(C(c3ccccn3)c3ccccn3)CC2)c1[N+](=O)[O-]", "activity change, negative = viability loss": "-5.34% (inactive)"},
      {"smiles": "CC(=O)Nc1c(C(=O)N2CCN(C(c3ccccc3)c3ccccc3)CC2)noc1C", "activity change, negative = viability loss": "15.6% (inactive)"},
      {"smiles": "Cc1onc(C(=O)N2CCN(C(c3ccccc3)c3ccccc3)CC2)c1Br", "activity change, negative = viability loss": "22.7% (inactive)"},
      {"smiles": "Cc1ccc(C(=O)N2CCN(C(c3ccccc3)c3ccccc3)CC2)c([N+](=O)[O-])c1", "activity change, negative = viability loss": "19.4% (inactive)"},
      {"smiles": "Cc1onc(C(=O)N2CCN(C(c3ccncc3)c3ccncc3)CC2)c1[N+](=O)[O-]", "activity change, negative = viability loss": "4.32% (inactive)"},
      {"smiles": "CC(C)c1onc(C(=O)N2CCN(C(c3ccccc3)c3ccccc3)CC2)c1[N+](=O)[O-]", "activity change, negative = viability loss": "18.4% (inactive)"},
      {"smiles": "Cc1onc(C(=O)NCCNC(c2ccccc2)c2ccccc2)c1[N+](=O)[O-]", "activity change, negative = viability loss": "-6.54% (inactive)"},
      {"smiles": "Cc1onc(C(=O)N2CCN(C(c3ccccc3)c3ccccc3)CC2)c1C", "activity change, negative = viability loss": "46.9% (inactive)"},
      {"smiles": "O=[N+]([O-])c1ccc(CN2CCN(C(c3ccccc3)c3ccccc3)CC2)o1", "activity change, negative = viability loss": "-9.67% (inactive)"},
      {"smiles": "O=C(c1noc2ccccc12)N1CCN(C(c2ccccc2)c2ccccc2)CC1", "activity change, negative = viability loss": "27.9% (inactive)"},
      {"smiles": "Cc1oc(C)c(C(=O)N2CCN(C(c3ccccc3)c3ccccc3)CC2)c1C", "activity change, negative = viability loss": "49.1% (inactive)"}
    ]},
    {"test_system": "not listed separately", "experiment": "BJeH cell viability loss – BJeH cells, dry powder, set 2, counter-screen for Ras selective lethality project, dose response (AID 493051)", "conditions": "BJeH fibroblast viability, Alamar Blue fluorescence, 48 h; at 68 µM (top of the series)", "outline": "as §1", "values": [
      {"smiles": "Cc1onc(C(=O)N2CCOCC2)c1[N+](=O)[O-]", "activity change, negative = viability loss": "10.9% (inactive)"},
      {"smiles": "Cc1cc(C(=O)N2CCN(Cc3ccccc3)CC2)no1", "activity change, negative = viability loss": "3.96% (inactive)"},
      {"smiles": "COc1ccccc1N1CCN(C(=O)c2noc(C)c2[N+](=O)[O-])CC1", "activity change, negative = viability loss": "10.7% (inactive)"},
      {"smiles": "Cc1onc(C(=O)N2CCN(Cc3ccccc3)CC2)c1[N+](=O)[O-]", "activity change, negative = viability loss": "7.25% (inactive)"},
      {"smiles": "Cc1onc(C(=O)NCc2ccc(F)cc2)c1[N+](=O)[O-]", "activity change, negative = viability loss": "13.9% (inactive)"},
      {"smiles": "CCOC(=O)N1CCN(C(=O)c2noc(C)c2[N+](=O)[O-])CC1", "activity change, negative = viability loss": "7.91% (inactive)"}
    ]},
    {"test_system": "BJeH fibroblast viability, Alamar Blue fluorescence, 48 h", "experiment": "BJeH cell viability loss – BJeH cells, dry powder, set 2, counter-screen for Ras selective lethality project, dose response (AID 493051)", "conditions": "not given", "outline": "as §1", "units": {"AC50": "µM"}, "values": [
      {"smiles": "O=C(NCCNC(c1ccccc1)c1ccccc1)c1ccc([N+](=O)[O-])o1", "AC50": 3.33},
      {"smiles": "Cc1onc(C(=O)N2CCN(C(c3ccc(Cl)cc3)c3ccc(Cl)cc3)CC2)c1[N+](=O)[O-]", "AC50": 0.628},
      {"smiles": "Cc1onc(C(=O)N2CCN(C(c3ccccc3)c3ccc(Cl)cc3)CC2)c1[N+](=O)[O-]", "note": "(stereo not given)", "AC50": 0.958},
      {"smiles": "Cc1onc(C(=O)N2CCN(C(c3ccc(F)cc3)c3ccc(F)cc3)CC2)c1[N+](=O)[O-]", "AC50": 1.49},
      {"smiles": "Cc1onc(C(=O)N2CCCN(C(c3ccccc3)c3ccccc3)CC2)c1[N+](=O)[O-]", "AC50": 5.13},
      {"smiles": "O=C(c1ccc([N+](=O)[O-])o1)N1CCN(C(c2ccc(F)cc2)c2ccc(F)cc2)CC1", "AC50": 11.8},
      {"smiles": "COc1ccc(C(c2ccc(OC)cc2)N2CCN(C(=O)c3ccc([N+](=O)[O-])o3)CC2)cc1", "AC50": 6.29},
      {"smiles": "Cc1onc(C(=O)N2CCN(C(c3ccccc3)c3ccccc3)CC2)c1[N+](=O)[O-]", "AC50": 7.89},
      {"smiles": "COc1ccc(C(c2ccc(OC)cc2)N2CCN(C(=O)c3noc(C)c3[N+](=O)[O-])CC2)cc1", "AC50": 9.36},
      {"smiles": "O=C(c1ccc([N+](=O)[O-])o1)N1CCN(C(c2ccccc2)c2ccccc2)CC1", "AC50": 17.7},
      {"smiles": "O=C(c1ccc([N+](=O)[O-])o1)N1CCCN(C(c2ccccc2)c2ccccc2)CC1", "AC50": 63.2}
    ]}
  ]
}
